ChEMBL document CHEMBL4177552, “Synthesis and hyperpolarisation of eNOS substrates for quantification of NO production by 1H NMR spectroscopy” (Bioorg Med Chem, 2017)
Where a SMILES comes first, the peptide text is derived from it.

Test system: not listed separately
Experiment: Drug metabolism is PBS buffer assessed as compound conversion after 3 hrs by 1H NMR spectroscopy

`N=C(N)NCCC[C@H](N)C(=O)Nc1ccncc1` gave a degraded at 3 h of 41%.

Biological target: T1, Nitric oxide synthase 3 (Bos taurus) (UniProt P29473)
T1 sequence (whole entry): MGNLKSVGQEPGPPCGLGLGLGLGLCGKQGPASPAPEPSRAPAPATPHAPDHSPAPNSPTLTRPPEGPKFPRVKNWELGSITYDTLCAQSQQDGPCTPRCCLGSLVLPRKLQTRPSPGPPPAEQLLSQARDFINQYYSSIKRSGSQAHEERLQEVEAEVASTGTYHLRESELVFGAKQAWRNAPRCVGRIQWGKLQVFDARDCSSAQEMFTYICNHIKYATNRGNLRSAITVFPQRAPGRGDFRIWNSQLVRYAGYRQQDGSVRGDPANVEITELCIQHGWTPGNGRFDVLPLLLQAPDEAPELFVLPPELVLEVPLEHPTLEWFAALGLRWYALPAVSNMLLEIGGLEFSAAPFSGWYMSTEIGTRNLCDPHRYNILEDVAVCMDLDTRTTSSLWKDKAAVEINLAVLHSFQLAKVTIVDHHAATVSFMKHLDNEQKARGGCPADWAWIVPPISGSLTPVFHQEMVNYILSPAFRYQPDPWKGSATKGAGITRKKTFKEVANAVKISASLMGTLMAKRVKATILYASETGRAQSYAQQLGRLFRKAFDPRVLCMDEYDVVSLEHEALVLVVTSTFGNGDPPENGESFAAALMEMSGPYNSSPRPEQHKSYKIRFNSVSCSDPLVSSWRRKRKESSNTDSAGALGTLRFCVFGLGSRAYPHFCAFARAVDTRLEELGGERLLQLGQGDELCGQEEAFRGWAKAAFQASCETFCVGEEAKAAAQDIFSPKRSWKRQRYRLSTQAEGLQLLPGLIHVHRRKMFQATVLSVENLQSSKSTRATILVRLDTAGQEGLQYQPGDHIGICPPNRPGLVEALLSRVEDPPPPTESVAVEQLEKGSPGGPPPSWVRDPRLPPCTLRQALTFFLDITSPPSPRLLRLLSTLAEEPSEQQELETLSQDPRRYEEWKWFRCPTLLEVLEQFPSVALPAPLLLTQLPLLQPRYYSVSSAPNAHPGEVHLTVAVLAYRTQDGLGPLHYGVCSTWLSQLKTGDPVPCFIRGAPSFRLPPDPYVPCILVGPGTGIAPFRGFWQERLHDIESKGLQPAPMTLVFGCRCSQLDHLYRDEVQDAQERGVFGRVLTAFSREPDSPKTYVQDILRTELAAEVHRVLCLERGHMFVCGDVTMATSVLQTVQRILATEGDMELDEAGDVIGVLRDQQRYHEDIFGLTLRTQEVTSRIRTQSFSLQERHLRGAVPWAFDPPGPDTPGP
Experiment: Substrate activity at recombinant bovine eNOS assessed as enzyme mediated nitrite production after 40 mins by Griess reagent base LDH assay
Summary of the method: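 Run for 40 min alongside an l-arginine positive control and a negative control. Stopped with ice-cold 20 mM HEPES pH 5.5, 2 mM EDTA, 2 mM EGTA. NO-derived nitrite quantified by Griess colorimetry (nitrate/nitrite LDH method).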

First: N/C(=N\O)NCCC[C@H](N)C(=O)NCc1ccncc1
Second: N=C(N)NCCC[C@H](N)C(=O)NCc1ccncc1
The Activity of the first is 1.8-fold lower: 26 µM for the first, 48 µM for the second.

`N=C(N)NCCC[C@H](N)C(=O)Nc1ccncc1` and `CC(NC(=O)[C@@H](N)CCCNC(=N)N)c1ccncc1` (stereo partly drawn) are within 1.5-fold of each other in Activity: 22 µM for the first, 20 µM for the second.

`N=C(N)NCCC[C@H](N)C(=O)O` and `N=C(N)NCCC[C@H](N)C(=O)NCc1cccnc1` are within 1.5-fold of each other in Activity: 25 µM for the first, 22 µM for the second.

`N/C(=N\O)NCCCCC(=O)NCc1ccncc1` and `CC(=O)N[C@@H](CCCN/C(N)=N/O)C(=O)NCc1ccncc1` are within 1.5-fold of each other in Activity: 29 µM for the first, 27 µM for the second.

`CN(Cc1ccncc1)C(=O)[C@@H](N)CCCNC(=N)N` and `CN(Cc1cccnc1)C(=O)[C@@H](N)CCCNC(=N)N` are within 1.5-fold of each other in Activity: 21 µM for the first, 23 µM for the second.

`N=C(N)NCCC[C@H](N)C(=O)N[C@@H](Cc1cccnc1)C(=O)O` (HELM PEPTIDE1{R.[O=C(O)[C@H](Cc1cccnc1)N[*:1]]}$$$$V2.0) and `CC(NC(=O)[C@@H](N)CCCNC(=N)N)c1cccnc1` (stereo partly drawn) are within 1.5-fold of each other in Activity: 38 µM for the first, 26 µM for the second.
